These results are taken from paper PMC9904295 (Drug Delivery, 2023).

Data set [1] in a line: Pharmacokinetic study in rats, intravenous. In kind it is in vivo, Sprague-Dawley rats. The conditions noted are these: i.v., 5 mg/kg in OXA. Put shortly:
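Twelve Sprague-Dawley rats (half male) were split into two groups and given one i.v. dose equivalent to 5 mg/kg. The free drug was prepared in 5% glucose. Retro-orbital blood was taken at 0.083–24 h and centrifuged at 12,000 rpm for 5 min. Plasma drug was measured by UPLC-MS/MS and total Pt by ICP-MS. Non-compartmental analysis gave AUC, Cmax, t1/2, MRT and CL; mean ± SD, n = 6.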

Data set [2] is described as follows: Toxicity evaluation after repeated dosing. In kind it is in vivo. The settings on record: ICR mice. The essentials: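 Male ICR mice (17–18 g) were randomised into six groups (n = 10), with 5% glucose as control. Test compound was given i.v. every 3 days for five doses at 7.5 or 10 mg/kg (free form) or 7.5, 10 or 15 mg/kg drug-equivalent (nanoparticle). At the end, organs were harvested for viscera index, whole blood was taken for routine counts, and serum TP, ALB, UREA and Cr were measured. Data are mean ± SD, Student's t test.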

The next data set concerns SW620 cells. In words: In vivo antitumor efficacy in xenograft tumor-bearing mice. Set-up: species or system BALB/c nude mice. The conditions noted are these: xenograft tumor-bearing nude mice, i.v. once a week. Put shortly: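 Male BALB/c nude mice (18–20 g) were inoculated with 3 × 10^6 SW620 cells at the right third fat pad. At tumors of about 100–200 mm3 they were randomised into six groups, with 5% glucose as control. Test compound was given i.v. by tail vein once a week for 4 weeks at 5 or 10 mg/kg (free form) or 5, 10 or 20 mg/kg (nanoparticle). Tumor volume (L × W × W/2) and body weight were measured three times weekly, and RTV = V/V0. Tumors were weighed at the end; n = 6, mean ± SD, Student's t test.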

The mark [3] stands for this setting: analyte total Pt (ICP-MS) in plasma.

Regarding `O=C1[O][Pt]2([NH][C@@H]3CCCC[C@H]3[NH]2)[O]C1=O` [OXA, oxaliplatin], in data set [1] (analyte OXA in plasma), the AUC0-t came to 1940 ± 390 ng·h/mL, the “AUC0-∞” value is 2030 ± 550 ng·h/mL, the CL is 2,580 ± 560 mL/h/kg and the Cmax came to 9580 ± 1420 ng/mL. In data set [1] (analyte OXA in plasma), this compound came in with a T1/2 of 0.16 ± 0.07 h and a Vz of 567 ± 70 mL/kg. In addition, in data set [1] (setting [3]), the AUC0-t was 13000 ± 3440 ng·h/mL, the “AUC0-∞” value worked out at 19980 ± 5650 ng·h/mL, the CL was found to be 127.98 ± 36.2 mL/h/kg and the Cmax was determined as 4760 ± 680 ng/mL. For the same compound, in data set [1] (setting [3]), the T1/2 is 17.52 ± 0.52 h and the Vz is given as 3,220 ± 818 mL/kg. Further, in data set [2] (10 mg/kg i.v. every 3 days for five times), the UREA result was “significant decrease”. The “biochemical indexes (TP, ALB, UREA, Cr)” value in data set [2] (i.v. every 3 days for five times, except UREA at 10 mg/kg) is recorded as “No significant change”. Moreover, in the data set on SW620 cells, the “tumor growth inhibition, dose dependence” value was “dose-dependent tumor growth inhibition”.

By Cmax is commonly meant the maximum level reached in the sampled fluid or tissue. What is called Vz is a proportionality between amount in the body and measured concentration, not a real space.
